Compound activity from PubChem BioAssay.
Sampled rows, rich in hits. Any-hit rate of the full collection: about 1.5%.
Mot1-301 SUMO – yeast Mot1-301 growth rescue at high temperature, primary screen, SUMOylation pathway inhibitor project, S. cerevisiae, ATP luminescence, 38.5C | growth rescue, % at 18.8 µM | S. cerevisiae Mot1-301 growth rescue; percent above DMSO median, 100 means doubled | hit rate 1% among 320,000 | AID 2716, 2010;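 active = every valid replicate shows activation above 250% relative to neutral control wells; inactive = the rest, any valid replicate at or below 250%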;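 also: OY570 slx delta 5 strain wells were the positive control but not used for scaling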
Cneo AK release – Cryptococcus neoformans cell lysis inducers, primary screen, AK release luminescence, single concentration; C. neoformans lysis, adenylate kinase release luminescence, 4 h; normalised: neutral wells 0, clomiphene wells 100; lysis activity, % at 15 µM; hit rate 0.2% among 360,000; AID 651654, 2012;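 active = mean lysis activity across replicates of at least 80%, whatever share of replicates individually reach that level; inactive = mean lysis activity below 80%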
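Schedule: static 4 h at 37 °C with compound, 1 h detection; system: C. neoformans cells; benchmarks: Clomiphene as positive control; buffer or medium: fresh YPD medium; measure: luminescence rise reflecting yeast cell lysis; measured by: luminescent adenylate kinase detection reagent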
C2C12 statin – suppressors of statin myotoxicity in C2C12 myotubes, primary screen, cell-based, single point, plate reader. C2C12 myotubes + simvastatin, ATP luminescence, 48 h; scaled: DMSO 0, geranylgeraniol control 100. rescue of ATP level, % at 7.49 µM. hit rate 0.78% among 330,000;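 active = mean ATP rescue above about 67%, or every replicate alone reaching that limit, limit read from the data, passing the limit was not always enough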;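 also: myotubes were challenged with 10 µM simvastatin during compound exposure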
Numbers without * were called inactive; i = inactive; nt = not tested or not shown; ! = a repeat was not active.

SMILES | Mot1-301 SUMO | Cneo AK release | C2C12 statin
C[C@@H]1CN([C@H](C)CO)C(=O)Cc2cc(NC(=O)NC3CCCCC3)ccc2O[C@H]1CN(C)Cc1ccc(C(F)(F)F)cc1 | nt | 1 | 27
O=C(C[C@@H]1CC[C@@H]2[C@H](COC[C@H](O)CN2Cc2ccccc2F)O1)NC1CCC1 | nt | 0 | 5
C[C@H](CO)N1C[C@H](C)[C@@H](CN(C)S(=O)(=O)c2ccccc2F)Oc2ncc(C#Cc3ccccc3)cc2C1=O | nt | 4 | -52
C[C@H]1CCCCO[C@@H](CN(C)C(=O)Nc2ccc3c(c2)OCO3)[C@@H](C)CN([C@@H](C)CO)C(=O)c2cc(NC(=O)NC3CCCCC3)ccc2O1 | nt | -15 | nt
CC(=O)Nc1ccc(C(=O)N/N=C/c2cc(Br)cc(Br)c2O)cc1 | 11 | nt | 0
COc1ccccc1S(=O)(=O)N[C@H]1CC[C@H](CCNC(=O)C2CCC2)O[C@@H]1CO | nt | -2 | -1
C/C(=N\OC(=O)NC(C)C)c1sc(-c2ccc(Cl)cc2)nc1C | i | -8 | 71*
C[C@@H]1CN([C@H](C)CO)C(=O)Cc2cc(NC(=O)Nc3cccc4ccccc34)ccc2O[C@H]1CN(C)Cc1ccccc1 | nt | 0 | 73*
COc1cccc(NC(=S)N2CCC(Cc3ccccc3)CC2)c1 | 14 | 117* | -68
Cc1noc(C)c1NC(=O)N(C)C[C@H]1Oc2ccc(N(C)C)cc2C(=O)N([C@H](C)CO)C[C@@H]1C | nt | 102* | 13
O=C(O)c1ccc(N2C(=O)/C(=C/C=C/c3ccccc3)SC2=S)cc1 | -15 | nt | nt
Cc1cccc2c1[nH]c1nc(N/N=C\c3ccco3)nnc12 | -6 | nt | nt
CSC(=S)N/N=C/c1ccccc1 | -26 | -2 | 87*
CN(C)CC(=O)N1CCCCN2[C@H](C1)[C@@H](c1ccc(-c3cccc(C(=O)N(C)C)c3)cc1)[C@@H]2CO | nt | -5 | 24
COc1cc2c(cc1OC)C(c1ccccc1)NCC2 (centres undefined) | 55 | -5 | -8
COc1ccc(-c2cc(-c3cc(OC)ccc3O)[nH]n2)cc1 | 2 | 0 | -3
CC1CCCCC1NC(=O)CCNC(=O)N1CC(=O)Nc2ccccc21 (centres undefined) | -3 | -1 | 119*
O=C(Nc1ccccc1)N1CCCCN2[C@H](C1)[C@H](c1ccc(Br)cc1)[C@@H]2CO | nt | -3 | 95*
CC(C)CC(NC(=O)C1CCC(C)CC1)C(=O)NCc1cccnc1 (centres undefined) | 11 | -2 | -1
CSc1nsc(/C=C/Nc2ccc(Cl)cc2)c1C#N | 15 | 0 | 125*
CC(=O)c1ccc(NC(=S)NCCCN2CCOCC2)cc1 | -2 | nt | nt
O=C(N[C@@H]1CC[C@@H](CC(=O)N2CCc3ccccc3C2)O[C@@H]1CO)C1CC1 | nt | -7 | -8
CCNC(=O)Cn1cc(C#N)c2ccccc21 | -4 | -2 | 93*
O=C(COC(=O)C1=COCCO1)Nc1ccc(F)c(F)c1 | 609* | -2 | -2
Cc1ccc(-c2nnn(CC(=O)N(c3ccc(F)cc3)C(C(=O)NC3CCCC3)c3ccco3)n2)o1 (centres undefined) | 15 | nt | nt
SMILES | Mot1-301 SUMO | Cneo AK release | C2C12 statin
C[C@@H]1CN([C@H](C)CO)C(=O)c2cc(-c3cccc(C#N)c3)cnc2O[C@H]1CN(C)Cc1ccncc1 | nt | -1 | -1
CN(C)S(=O)(=O)c1ccc(C(=O)Nc2ccc(S(=O)(=O)NC3=NCCCCC3)cc2)cc1 | -4 | -1 | 28
O=C(CN1CCOCC1)N[C@H]1CC[C@@H](CCn2cc(C3CCCCC3)nn2)O[C@H]1CO | nt | 4 | -2
CCOC(=O)c1c(CSc2ccccc2)n(C)c2cc(Br)c(O)c(CN(C)C)c12 | -14 | nt | -17
O=C(NCc1ccco1)c1ccccc1 | 21 | -1 | 7
CN(C)CCCNc1cc(C(C)(C)C)nc2c(-c3ccccc3)cnn12 | 267* | 4 | nt
COc1ccccc1S(=O)(=O)N[C@H]1CC[C@@H](CC(=O)N2CCN(C)CC2)O[C@H]1CO | nt | -5 | -9
O=C(O)CCSc1ncnc2sc(-c3ccccc3)cc12 | 31 | -1 | -7
Cc1ccc2c(c1)c1c3n2CCN(C(=O)CN2CCN(C)CC2)C3CCC1 (centres undefined) | 11 | -7 | -6
CCOc1ccccc1N(CC(=O)NCC1CCCO1)C(=O)CCC(=O)Nc1cc(C)on1 (centres undefined) | -20 | -1 | 13
Cc1cc(C(=O)COC(=O)CN=C2NS(=O)(=O)c3ccccc32)c(C)n1CCc1ccc(Cl)cc1 | 11 | 3 | 112*
CCCC#Cc1ccc([C@H]2[C@H](CO)N3CCCCN(Cc4cccnc4)C[C@@H]23)cc1 | nt | 1 | 18
C[C@H]1CN([C@@H](C)CO)C(=O)c2cc(C#CCc3ccccc3)cnc2O[C@H]1CN(C)Cc1cccnc1 | nt | 2 | -10
O=C(N[C@H]1CC[C@@H](CCn2cc(-c3ccccc3)nn2)O[C@H]1CO)c1cnccn1 | nt | -1 | 0
COc1cccc(S(=O)(=O)N[C@H]2CC[C@H](CCNC(=O)Cc3ccncc3)O[C@@H]2CO)c1 | nt | 0 | -2
C[C@H]1CN([C@@H](C)CO)C(=O)c2cccc(NS(=O)(=O)c3ccc(F)cc3)c2O[C@@H]1CN(C)S(=O)(=O)c1ccc(Cl)cc1 | nt | 1 | nt
O=C(O)C[C@H]1C[C@@H]2c3cc(NC(=O)Nc4ccc(F)cc4)ccc3O[C@@H]2[C@@H](CO)O1 | nt | -2 | -3
C[C@H]1CN([C@@H](C)CO)S(=O)(=O)c2ccc(C#CC3CC3)cc2O[C@H]1CN(C)C(=O)Nc1cc(F)ccc1F | nt | nt | 90*
CCCCCCCn1c(=N)n(CC(=O)c2ccco2)c2ccccc21 | 514* | 2 | nt
CC(C)CC(NC(=O)C1CCC(C)CC1)C(=O)Nc1cccnc1 (centres undefined) | 8 | 0 | 108*
Cc1nn(Cc2ccccc2)c(=O)c2nn(-c3ccc(Cl)cc3)c(C)c12 | 28 | nt | nt
COc1ccc(CN(C)S(=O)(=O)c2nnc(NC(=O)c3ccccc3OC)s2)cc1OC | -5 | 1 | 6
CO[C@@H]1CN(C)C(=O)c2ccc(NC(=O)c3cccc(F)c3)cc2OC[C@@H](C)N(C)C[C@@H]1C | nt | -7 | 0
CCNc1nc(NCC)nc(N(n2cnnc2)S(=O)(=O)c2ccc(C)cc2)n1 | 310* | nt | nt
CO[C@@H]1CN(C)C(=O)c2ccc(NC(=O)c3ccccc3F)cc2OC[C@H](C)N(C(=O)c2ccccc2F)C[C@@H]1C | nt | -1 | 2
C[C@@H]1CCCCO[C@@H](CN(C)C(=O)Nc2ccc(F)cc2)[C@H](C)CN([C@H](C)CO)C(=O)c2cc(NC(=O)Nc3ccc(F)cc3)ccc2O1 | nt | -4 | nt
